Source: ChEMBL document CHEMBL4732095, “Novel naphthylamide derivatives as dual-target antifungal inhibitors: Design, synthesis and biological evaluation” (Eur J Med Chem, 2021)
Activity calls are given as the source filed them. No cut-off for these calls is given here.

Experiments:
Candida albicans [1] = assay: Antifungal activity against fluconazole-resistant Candida albicans CaR assessed as inhibition of microbial growth by NCCLS protocol based method; format: functional
Candida albicans [2] = assay: Antifungal activity against fluconazole-resistant Candida albicans 632 assessed as inhibition of microbial growth by NCCLS protocol based method; format: functional
Candida albicans [3] = assay: Antifungal activity against fluconazole-resistant Candida albicans 901 assessed as inhibition of microbial growth by NCCLS protocol based method; format: functional
Candida albicans [4] = assay: Antifungal activity against Candida albicans ATCC SC5314 assessed as decrease in fungal cell density at 10 nM/mL by polarizing microscopy; format: functional, organism-based; details: dose 10.0 nmol/ml
Method in brief: (§1)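 C. albicans ATCC SC5314 observed by polarizing microscopy over treatment time. Untreated, fluconazole- and naftifine-treated control groups were included. Cell density, dividing cells and cell fracture were assessed, with cell counts taken per field.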

Candida albicans [5] = assay: Antifungal activity against Candida albicans ATCC SC5314 assessed as induction of cell fracture at 10 nM/mL by polarizing microscopy; format: functional, organism-based; details: dose 10.0 nmol/ml; method in brief: as §1
Candida albicans [6] = assay: Antifungal activity against Candida albicans ATCC SC5314 assessed as reduction in survival rate of fungal cells (reference value: 97%); format: functional
Candida albicans SC5314 [7] = assay: Inhibition of SE/CYP51 in Candida albicans ATCC SC5314 assessed as ergosterol level at […] ug/ml incubated for 48 hrs by LC/MS analysis (reference value: 95.1 %); design: scale not given: the % may be the effect or the level left; details: dose 0.125 µg/ml
Candida albicans SC5314 [8] = assay: Inhibition of SE/CYP51 in Candida albicans ATCC SC5314 assessed as squalene level at 0.125 ug/ml incubated for 48 hrs by LC/MS analysis; design: scale not given: the % may be the effect or the level left; details: dose 0.125 µg/ml
Method in brief: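 C. albicans ATCC SC5314 cells exposed to drug at 0.125, 0.5 or 4 μg/mL for 48 h, alongside an untreated control. Sterols were extracted and analysed by LC-MS. Ergosterol, squalene, lanosterol, eburicol and unknown sterols are each given as % of total sterols, calculated from the peak area ratio of each component.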

Candida albicans SC5314 [9] = assay: Inhibition of SE/CYP51 in Candida albicans ATCC SC5314 assessed as squalene level at 0.5 ug/ml incubated for 48 hrs by LC/MS analysis; design: scale not given: the % may be the effect or the level left; details: dose 0.5 µg/ml
Method in brief: (§2)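 C. albicans SC5314 cells exposed to compound at 0.125, 0.5 or 4 μg/mL for 48 h, alongside untreated, fluconazole and naftifine controls. Sterols (ergosterol, squalene, lanosterol, eburicol, unknown) analysed by LC-MS. Each component expressed as percentage of total sterols from peak area ratios.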

Candida albicans SC5314 [10] = assay: Inhibition of SE/CYP51 in Candida albicans ATCC SC5314 assessed as lanosterol level at 0.5 ug/ml incubated for 48 hrs by LC/MS analysis; design: scale not given: the % may be the effect or the level left; details: dose 0.5 µg/ml; method in brief: as §2
Candida albicans SC5314 [11] = assay: Inhibition of SE/CYP51 in Candida albicans ATCC SC5314 assessed as unknown sterol level at 4 ug/ml incubated for 48 hrs by LC/MS analysis (reference value: 3.5 %); design: scale not given: the % may be the effect or the level left; details: dose 4.0 µg/ml; method in brief: as §2
[12] = Toxicity in mouse infected with Candida albicans SC5314 assessed as change in spleen morphology administered via abdomen for 7 days by H and E staining based histological analysis; details: in vivo, ip, 168 h, time 7 day
Method in brief: (§3)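 Mice infected with C. albicans SC5314 by subcutaneous abdominal injection, then randomized into saline, and two compound-treated groups. Treatment given by abdominal injection for 7 days, with body weight monitored. Heart, liver, spleen, lung, kidney and infected abdominal tissue harvested for H&E histology.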

[13] = Toxicity in mouse infected with Candida albicans SC5314 assessed as change in kidney morphology administered via abdomen for 7 days by H and E staining based histological analysis; details: in vivo, ip, 168 h, time 7 day; method in brief: as §3
[14] = Hepatotoxicity in mouse infected with Candida albicans SC5314 assessed as effect on aspartate aminotransferase level in plasma administered via abdomen for 7 days (reference value: 104.7 +/- 5.2 IU/L); format: toxicity; details: ip, 168 h, time 7 day
[15] = Renal toxicity in mouse infected with Candida albicans SC5314 assessed as effect on blood urea nitrogen level administered via abdomen for 7 days (reference value: 6.8 +/-0.4 mmol/L); details: in vivo, ip, 168 h, time 7 day
[16] = target: Lanosterol 14-alpha demethylase (Candida albicans (strain SC5314 / ATCC MYA-2876) (Yeast), UniProt P10613); assay: Inhibition of Candida albicans ATCC SC5314 CYP51 incubated for 30 mins by HPLC method
Candida albicans [17] = assay: Antifungal activity against Candida albicans ATCC SC5314 assessed as disappearance of fungal cell boundaries at 4 ug/ml incubated for 72 hrs by TEM analysis; format: functional, organism-based; details: dose 4.0 µg/ml
Method in brief: (§4)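 C. albicans SC5314 suspension prepared per NCCLS protocol, exposed to compound at 4 μg/mL and incubated at 35 °C. Sampled at 72 h and 144 h, with a 0 h reference. Samples fixed at 4 °C in 3% glutaraldehyde, washed in PBS, stained with uranium/osmium for 30 min, and imaged by transmission electron microscopy.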

Candida albicans [18] = assay: Antifungal activity against Candida albicans ATCC SC5314 assessed as irregular cell structure at 4 ug/ml incubated for 72 hrs by TEM analysis; format: functional, organism-based; details: dose 4.0 µg/ml; method in brief: as §4
Candida albicans [19] = assay: Antifungal activity against Candida albicans ATCC SC5314 assessed as edema cavitation at 4 ug/ml incubated for 72 hrs by TEM analysis; format: functional, organism-based; details: dose 4.0 µg/ml; method in brief: as §4
Candida albicans [20] = assay: Antifungal activity against Candida albicans ATCC SC5314 assessed as appearance of disordered ridge arrangement in cytoplasm at 4 ug/ml incubated for 72 hrs by TEM analysis; format: functional, organism-based; details: dose 4.0 µg/ml; method in brief: as §4
Candida albicans [21] = assay: Antifungal activity against Candida albicans ATCC SC5314 assessed as exfoliation of rough ER particles at 4 ug/ml incubated for 72 hrs by TEM analysis; format: functional, organism-based; details: dose 4.0 µg/ml; method in brief: as §4
Candida albicans [22] = assay: Antifungal activity against Candida albicans ATCC SC5314 assessed as cracked fungal cells at 4 ug/ml incubated for 144 hrs by TEM analysis; format: functional, organism-based; details: dose 4.0 µg/ml; method in brief: as §4

Sequence of Lanosterol 14-alpha demethylase (P10613 whole entry): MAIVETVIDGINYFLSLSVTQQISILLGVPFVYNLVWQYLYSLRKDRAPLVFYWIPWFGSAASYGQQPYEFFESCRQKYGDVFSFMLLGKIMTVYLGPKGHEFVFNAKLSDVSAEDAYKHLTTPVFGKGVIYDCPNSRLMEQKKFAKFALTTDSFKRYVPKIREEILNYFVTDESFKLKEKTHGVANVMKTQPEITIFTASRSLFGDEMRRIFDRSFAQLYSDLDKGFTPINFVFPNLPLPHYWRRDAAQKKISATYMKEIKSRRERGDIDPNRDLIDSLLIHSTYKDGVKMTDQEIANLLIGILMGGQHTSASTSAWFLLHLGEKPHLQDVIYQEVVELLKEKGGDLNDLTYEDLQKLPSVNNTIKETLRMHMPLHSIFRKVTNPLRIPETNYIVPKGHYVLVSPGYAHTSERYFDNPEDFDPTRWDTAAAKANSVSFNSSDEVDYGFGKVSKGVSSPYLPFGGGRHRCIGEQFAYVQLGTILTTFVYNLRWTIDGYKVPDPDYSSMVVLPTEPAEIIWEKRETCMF

Row | Structure (SMILES) | MIC50 (Candida albicans [1]) | MIC50 (Candida albicans [2]) | MIC50 (Candida albicans [3]) | Activity (Candida albicans [4]) | Activity (Candida albicans [5]) | Activity (Candida albicans [6]) | Activity (Candida albicans SC5314 [7]) | Activity (Candida albicans SC5314 [8]) | Activity (Candida albicans SC5314 [9]) | Activity (Candida albicans SC5314 [10]) | Activity (Candida albicans SC5314 [11]) | Activity [12] | Activity [13] | Activity [14] | Activity [15] | IC50 [16] | further results
1 | O=C(NC(Cn1ccnc1)C(=O)NCc1ccncc1)c1ccc2ccccc2c1 (stereo not drawn) | 8 µg/mL | 8 µg/mL | 4 µg/mL | Active | Active | 16% | 68.4% | 9.2% | 14.5% | 7.2% | 6.1% | Non-Toxic | Non-Toxic | 108.6 IU/L | 7.3 mmol/L | 1150 nM | –
2 | CC(NC(=O)c1cccc2ccccc12)C(=O)NC(Cn1ccnc1)C(=O)c1ccccc1 (stereo not drawn) | 4 µg/mL | 8 µg/mL | 4 µg/mL | Active | Active | 11% | 66.4% | 7.9% | 21.6% | 8.7% | 6.2% | Non-Toxic | Non-Toxic | 112.3 IU/L | 6.4 mmol/L | 537 nM | Activity (Candida albicans [17]): Active; Activity (Candida albicans [18]): Active; Activity (Candida albicans [19]): Active; Activity (Candida albicans [20]): Active; Activity (Candida albicans [21]): Active; Activity (Candida albicans [22]): Active
